# Reference: ChEMBL document CHEMBL5042498, “Development of 3-(4-Chlorophenyl)-1-(phenethyl)urea Analogues as Allosteric Modulators of the Cannabinoid Type-1 Receptor: RTICBM-189 is Brain Penetrant and Attenuates Reinstatement of Cocaine-Seeking Behavior” (J Med Chem, 2022)
# Experiments:
# Cannabinoid receptor 1 [1] = molecular target: T1, Cannabinoid receptor 1 (Homo sapiens, UniProt P21554); assay: Allosteric antagonist activity at human CB1 receptor expressed in CHO-RD-HGA16 cells overexpressing Galpha16 assessed as inhibition of CP55940-stimulated calcium mobilization incubated for 15 mins FLIPR assay; type: functional, cell-based
# [2] = molecular target: Cannabinoid receptor 2 (Homo sapiens) (UniProt P34972); assay: Antagonist activity at human CB2 receptor CP55940-stimulated calcium mobilization incubated for 15 mins FLIPR assay; type: functional; set-up: concentration or dose not given beside the values
# Summary of the method: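 CB2 antagonist screen in human CB2 CHO-RD-HGA16 cells loaded with Calcium 5 dye. Cells were pretreated 15 min at 37 °C with the test compound at a single concentration (10 μM), then challenged with CP55,940 at its EC80 during the FLIPR read (90 s, 485/525 nm). Response is expressed as % inhibition of the CP55,940 EC80 signal.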
# [3] = molecular target: Cannabinoid receptor 2 (Homo sapiens) (UniProt P34972); assay: Agonist activity at human CB2 receptor CP55940-stimulated calcium mobilization at 10 uM incubated for 15 mins FLIPR assay relative to control; type: functional
# Summary of the method: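 CB2 agonist screen in CHO-RD-HGA16 cells stably expressing human CB2, loaded with Calcium 5 dye for 45 min at 37 °C. Cells were pretreated 15 min with vehicle, then the test compound was added at a single concentration. Fluorescence was read on FLIPR every 1 s for 90 s (485/525 nm). Response is expressed as % of CP55,940 Emax.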
# Cannabinoid receptor 1 [4] = molecular target: T1, Cannabinoid receptor 1; assay: Agonist activity at human CB1 receptor CP55940-stimulated calcium mobilization at 10 uM incubated for 15 mins FLIPR assay relative to control; type: functional
# [5] = Metabolic stability in rat liver microsomes assessed as clearance in presence of NADPH measured upto 45 mins by LC-MS/MS analysis; type: ADME, Microsome; details: 0.75 h
# Summary of the method: (§1)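 Rat liver microsomes (0.5 mg/mL protein) in 100 mM potassium phosphate, pH 7.4, at 37 °C with 1 mM NADPH. Samples were taken at 0, 5, 15, 30 and 45 min, quenched with acetonitrile and analysed by LC/MS/MS. Half-life and clearance were derived from two independent experiments in duplicate.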
# [6] = Metabolic stability in rat liver microsomes assessed as half life in presence of NADPH measured upto 45 mins by LC-MS/MS analysis; type: ADME, Microsome; details: 0.75 h; summary of the method: as §1
# Cannabinoid receptor 1 [7] = molecular target: T1, Cannabinoid receptor 1; assay: Antagonist activity at N-terminal tagged human CB1 receptor transfected with HEK293 cells assessed as forskolin-stimulated cAMP level in presence of CP55940 by BRET assay; type: functional, cell-based
# Summary of the method: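 HEK293 cells stably expressing hCB1 (3HA-tagged at Otago, untagged at RTI) are transiently transfected with the CAMYEL BRET cAMP sensor. Cells are serum-starved 30 min and given 5 μM coelenterazine H final. Compound dilutions are added together with 5 μM forskolin and 1 μM CP55,940. BRET (460/535) is read for about 20 min at 37 °C.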
# Cannabinoid receptor 1 [8] = molecular target: T1, Cannabinoid receptor 1; assay: Allosteric antagonist activity against human CB1 receptor expressed in HEK293 cells membrane measured after 60 mins by [35S]GTPgammaS binding assay; type: functional, cell membranes
# Summary of the method: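 Membranes from HEK293 cells expressing hCB1 are used in assay buffer (50 mM Tris, 3 mM MgCl2, 0.2 mM EGTA, 100 mM NaCl, 1 mg/ml BSA, pH 7.4). They are preincubated 10 min, then incubated 60 min at 30 °C with 30 μM GDP, 0.1 nM [35S]GTPγS, 100 nM CP55,940 and serially diluted compound (0.1% DMSO final). Nonspecific binding is set with 30 μM unlabeled GTPγS. Reactions are filtered. Data are normalized to CP55,940 alone and fitted by 3-parameter regression; mean of ≥3 experiments in duplicate.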
# Cannabinoid receptor 1 [9] = molecular target: Cannabinoid receptor 1 (Mus musculus, UniProt P47746); assay: Allosteric antagonist activity against mouse CB1 receptor in cerebellar membranes measured after 60 mins by [35S]GTPgammaS binding assay
# Chain of Cannabinoid receptor 1 (Mus musculus, UniProt P47746) (P47746 whole entry): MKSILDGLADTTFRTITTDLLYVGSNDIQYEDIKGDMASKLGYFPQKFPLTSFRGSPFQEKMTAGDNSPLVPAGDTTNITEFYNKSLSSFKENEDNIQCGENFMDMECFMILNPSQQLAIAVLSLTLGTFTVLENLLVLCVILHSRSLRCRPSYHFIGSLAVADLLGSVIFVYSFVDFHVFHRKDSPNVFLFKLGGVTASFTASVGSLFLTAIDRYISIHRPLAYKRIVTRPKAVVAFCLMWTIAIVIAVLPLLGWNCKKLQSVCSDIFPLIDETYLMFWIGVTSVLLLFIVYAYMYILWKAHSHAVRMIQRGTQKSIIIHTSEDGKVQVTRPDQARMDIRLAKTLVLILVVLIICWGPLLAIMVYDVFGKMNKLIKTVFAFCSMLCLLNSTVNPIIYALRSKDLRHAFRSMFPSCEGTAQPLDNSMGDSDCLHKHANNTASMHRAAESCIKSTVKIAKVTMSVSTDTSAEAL
# Chain of Cannabinoid receptor 2 (Homo sapiens) (P34972 whole entry): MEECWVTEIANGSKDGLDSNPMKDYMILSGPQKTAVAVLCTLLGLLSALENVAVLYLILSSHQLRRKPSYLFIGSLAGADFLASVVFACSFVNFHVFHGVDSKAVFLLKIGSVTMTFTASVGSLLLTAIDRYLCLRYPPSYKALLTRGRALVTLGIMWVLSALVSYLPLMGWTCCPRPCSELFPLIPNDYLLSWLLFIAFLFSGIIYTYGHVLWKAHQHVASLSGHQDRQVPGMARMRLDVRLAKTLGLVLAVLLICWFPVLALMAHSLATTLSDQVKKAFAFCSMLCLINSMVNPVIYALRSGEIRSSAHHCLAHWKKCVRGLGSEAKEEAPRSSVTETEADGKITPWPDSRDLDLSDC
# T1 sequence (P21554 whole entry): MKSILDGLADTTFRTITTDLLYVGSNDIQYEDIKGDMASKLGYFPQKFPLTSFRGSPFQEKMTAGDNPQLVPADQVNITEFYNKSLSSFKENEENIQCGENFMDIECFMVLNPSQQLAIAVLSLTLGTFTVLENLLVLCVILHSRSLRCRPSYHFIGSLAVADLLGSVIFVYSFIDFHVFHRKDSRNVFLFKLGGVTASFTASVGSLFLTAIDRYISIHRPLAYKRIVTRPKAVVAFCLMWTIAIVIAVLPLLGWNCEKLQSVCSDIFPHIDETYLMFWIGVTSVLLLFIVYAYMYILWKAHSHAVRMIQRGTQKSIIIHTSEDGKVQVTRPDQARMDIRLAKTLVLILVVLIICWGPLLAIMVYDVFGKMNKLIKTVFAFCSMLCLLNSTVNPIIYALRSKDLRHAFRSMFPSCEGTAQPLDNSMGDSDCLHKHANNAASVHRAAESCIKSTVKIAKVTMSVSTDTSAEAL
Structure (SMILES),IC50 (Cannabinoid receptor 1 [1]) [µM],Activity [2] [%],Emax [3] [%],Emax (Cannabinoid receptor 1 [4]) [%],CLH [5] [µL/min/mg],t1/2 [6] [min],IC50 (Cannabinoid receptor 1 [7]) [µM],IC50 (Cannabinoid receptor 1 [8]) [µM],IC50 (Cannabinoid receptor 1 [9]) [µM]
CN(C)c1ccc(CCNC(=O)Nc2ccc(Cl)cc2)cc1,0.257,< 35,< 20,< 30,–,–,–,–,–
O=C(NCCc1cccc(C(F)(F)F)c1)Nc1ccc(Cl)cc1,0.0288,< 35,< 20,< 30,90,15.5,0.676,1.29,–
CC(C)(C)c1ccc(CCNC(=O)Nc2ccc(Cl)cc2)cc1,0.537,< 35,< 20,< 30,–,–,> 10,> 10,> 10
Cc1cc(C)cc(CCNC(=O)Nc2ccc(Cl)cc2)c1,0.0288,< 35,< 20,–,–,–,6.61,6.61,–
O=C(NCCc1c(F)cccc1Cl)Nc1ccc(Cl)cc1,0.398,< 35,< 20,< 30,–,–,–,–,–
CN(C)c1cccc(CCNC(=O)Nc2ccc(Cl)cc2)c1,1.62,< 35,< 20,< 30,–,–,–,–,–
O=C(NCCc1ccccc1Cl)Nc1ccc(Cl)cc1,0.229,< 35,< 20,< 30,–,–,–,–,–
O=C(NCCc1cc(Cl)cc(Cl)c1)Nc1ccc(Cl)cc1,0.024,< 35,< 20,–,–,–,4.37,1.74,–
Cc1ccc(CCNC(=O)Nc2ccc(Cl)cc2)cc1C,0.0479,< 35,< 20,–,–,–,1.15,2.57,–
COc1cc(CCNC(=O)Nc2ccc(Cl)cc2)cc(OC)c1,1.07,< 35,< 20,< 30,–,–,–,–,–
O=C(NCCc1cccc(OC(F)(F)F)c1)Nc1ccc(Cl)cc1,0.0933,< 35,< 20,–,–,–,10.7,7.94,–
O=C(NCCc1ccc([N+](=O)[O-])cc1)Nc1ccc(Cl)cc1,0.0851,< 35,< 20,< 30,–,–,1.78,2.95,–
O=C(NCCc1ccc(C(F)(F)F)cc1)Nc1ccc(Cl)cc1,0.178,< 35,< 20,< 30,–,–,–,–,–
O=C(NCCc1ccc(F)cc1)Nc1ccc(Cl)cc1,0.105,< 35,< 20,< 30,–,–,1.7,4.37,0.891
O=C(NCCc1ccc(Br)cc1)Nc1ccc(Cl)cc1,0.148,< 35,< 20,< 30,–,–,–,–,–
COc1cc(CCNC(=O)Nc2ccc(Cl)cc2)ccc1O,> 10,< 35,< 20,< 30,–,–,–,–,–
O=C(NCCc1cccc(Br)c1)Nc1ccc(Cl)cc1,0.0324,< 35,< 20,–,–,–,0.724,3.47,–
N#Cc1cccc(CCNC(=O)Nc2ccc(Cl)cc2)c1,0.145,< 35,< 20,–,–,–,0.871,0.832,–
N#Cc1ccc(CCNC(=O)Nc2ccc(Cl)cc2)cc1,0.437,< 35,< 20,< 30,–,–,–,–,–

Structure (SMILES),IC50 (Cannabinoid receptor 1 [1]) [µM],Activity [2] [%],Emax [3] [%],Emax (Cannabinoid receptor 1 [4]) [%],CLH [5] [µL/min/mg],t1/2 [6] [min],IC50 (Cannabinoid receptor 1 [7]) [µM],IC50 (Cannabinoid receptor 1 [8]) [µM],IC50 (Cannabinoid receptor 1 [9]) [µM]
O=C(NCCc1ccc(Cl)cc1)Nc1ccc(Cl)cc1,0.162,< 35,< 20,< 30,–,–,–,–,–
O=C(NCCc1c(F)c(F)c(F)c(F)c1F)Nc1ccc(Cl)cc1,0.0324,< 35,< 20,< 30,–,–,–,–,–
O=C(NCCc1c(F)cc(F)cc1F)Nc1ccc(Cl)cc1,0.0794,< 35,< 20,< 30,–,–,–,–,–
COc1ccc(CCNC(=O)Nc2ccc(Cl)cc2)cc1,0.214,< 35,< 20,< 30,–,–,4.17,5.62,3.72
O=C(NCCc1ccc(O)cc1)Nc1ccc(Cl)cc1,> 10,< 35,< 20,< 30,–,–,–,–,–
O=C(NCCc1ccccc1F)Nc1ccc(Cl)cc1,0.17,< 35,< 20,< 30,–,–,–,–,–
COc1cccc(CCNC(=O)Nc2ccc(Cl)cc2)c1,0.447,< 35,< 20,< 30,–,–,7.76,12.3,–
O=C(NCCc1ccc(N2CCCCC2)cc1)Nc1ccc(Cl)cc1,0.912,< 35,< 20,–,–,–,–,–,–
O=C(NCCc1ccccc1)Nc1ccc(Cl)cc1,0.186,< 35,< 20,–,–,–,3.47,6.76,–
Cc1cccc(CCNC(=O)Nc2ccc(Cl)cc2)c1,0.0417,< 35,< 20,< 30,102,13.7,0.912,3.02,–
Cc1ccc(CCNC(=O)Nc2ccc(Cl)cc2)cc1,0.135,< 35,< 20,< 30,–,–,2.04,13.8,–
COc1ccccc1CCNC(=O)Nc1ccc(Cl)cc1,1.58,< 35,< 20,< 30,–,–,–,–,–
O=C(NCCc1ccccc1C(F)(F)F)Nc1ccc(Cl)cc1,0.126,< 35,< 20,< 30,–,–,3.24,4.27,–
O=C(NCCc1ccc(Cl)cc1Cl)Nc1ccc(Cl)cc1,0.166,< 35,< 20,< 30,–,–,–,–,–
O=C(NCCc1ccc(-c2ccccc2)cc1)Nc1ccc(Cl)cc1,0.871,< 35,< 20,< 30,–,–,–,–,–
O=C(NCCc1cccc(F)c1)Nc1ccc(Cl)cc1,0.0513,< 35,< 20,< 30,–,–,1.35,6.76,–
COc1ccc(CCNC(=O)Nc2ccc(Cl)cc2)cc1OC,1.78,< 35,< 20,< 30,–,–,> 10,> 10,–
CS(=O)(=O)c1ccc(CCNC(=O)Nc2ccc(Cl)cc2)cc1,> 10,< 35,< 20,< 30,–,–,–,–,–
